Measurements reported in ChEMBL document CHEMBL4680077, “Differentiation of skeletal osteogenic progenitor cells to osteoblasts with 3,4-diarylbenzopyran based amide derivatives: Novel osteogenic agents” (Eur J Med Chem, 2016).
Activity calls are given as the source filed them. The calls are words filed in the database; no cut-off is given here.

Experiments:
Calvarial osteoblast [1] = experiment: Induction of osteoblast differentiation in mouse calvarial osteoblast assessed as increase in ALP activity using PNPP as substrate at 0.000001 to 1 uM incubated activity for 48 hrs by spectrophotometric analysis relative to control; assay type: functional, cell-based; conditions: dose lower 1e-06 µM, dose upper 1.0 µM
Calvarial osteoblast [2] = experiment: Induction of osteoblast differentiation in mouse calvarial osteoblast assessed as increase in mineralization nodules at 1 pM incubated for 15 days by alizarin-red S dye based colorimetric analysis; assay type: functional, cell-based; conditions: time 15.0 day
Summary of the method: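 Calvarial osteoblasts were seeded at 2×10³ cells/well in differentiation medium (10 mM β-glycerophosphate, ascorbic acid) and cultured ± 1 pM with medium changed every 48 h. Cells were fixed in 4% formaldehyde and stained with 40 mM alizarin red S. Dye was extracted in 10% acetic acid at 85 °C, neutralized with ammonium hydroxide and read at 405 nm. n = 3.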

Mus musculus [3] = experiment: In vivo osteogenic activity in ovariectomized BALB/c mouse assessed as increase in femur bone volume density at 1 to 10 mg/kg, po via gavage administered for 1 month by microCT imaging analysis; assay type: functional, organism-based; conditions: dose 1-10 mg/kg, time 1.0 months
Summary of the method: (§1)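 Ovariectomized female balb/c mice, 8 weeks old, 10 per group, received 1.0 or 10.0 mg kg-1 once daily by oral gavage (gum acacia vehicle) for 4 weeks, alongside sham and Ovx vehicle groups. Femurs were scanned by microCT. BV/TV, Tb.N and Tb.Sp were derived by the mean intercept length method. Mean ± SE.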

Mus musculus [4] = experiment: In vivo osteogenic activity in ovariectomized BALB/c mouse assessed as increase in trabecular number at 1 to 10 mg/kg, po via gavage administered for 1 month by microCT imaging analysis; assay type: functional, organism-based; conditions: dose 1-10 mg/kg, time 1.0 months; summary of the method: as §1
Mus musculus [5] = experiment: In vivo osteogenic activity in ovariectomized BALB/c mouse assessed as decrease in serum OCN at 1 to 10 mg/kg, po via gavage administered for 30 days; assay type: functional, organism-based; conditions: dose 1-10 mg/kg, time 30.0 day
Summary of the method: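 Eight-week-old female balb/c mice were ovariectomized and dosed once daily by oral gavage at 1 or 10 mg kg-1 in vehicle (gum acacia in water) for 30 days; sham and Ovx vehicle groups served as controls. Serum CTx and osteocalcin were assayed in duplicate. n = 10 per group; mean ± SEM.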

[6] = Elimination rate constant in Sprague-Dawley rat at 1 mg/kg, po measured upto 24 hrs by LC-MS/MS analysis; assay type: ADME, organism-based; conditions: in vivo
Summary of the method: (§2)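 Female Sprague-Dawley rats (n = 4), fasted overnight 12–14 h, dosed orally at 1 mg kg-1 as a 0.25% CMC suspension and fed 3 h post-dose. Retro-orbital blood was taken from 0.25 to 24 h. Plasma was hexane-extracted and assayed by LC-MS/MS. Cmax and Tmax were read from the data; other parameters came from non-compartmental analysis. Mean ± S.D.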

[7] = Half life in Sprague-Dawley rat at 1 mg/kg, po measured upto 24 hrs by LC-MS/MS analysis; assay type: ADME, organism-based; conditions: in vivo; summary of the method: as §2
[8] = AUC (0 to infinity) in Sprague-Dawley rat at 1 mg/kg, po measured upto 24 hrs by LC-MS/MS analysis; assay type: ADME, organism-based; design: route oral, dose 1 mg/kg, time <=24; conditions: in vivo
Summary of the method: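 Female Sprague-Dawley rats (n = 4 per route), fasted overnight; 1 mg/kg oral (0.25% CMC) or i.v. tail-vein bolus (DMSO-PEG400-ethanol-water). Plasma was sampled to 24 h and assayed by LC-MS/MS (0.5-200 ng/mL). Non-compartmental AUC0-∞ = AUC0-t + Clast/kel; mean ± S.D.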

[9] = Acute toxicity in Swiss albino mouse assessed as body weight at 5 mg/kg, po observed on day 1 (reference value: 20.38 +/- 0.24 g); assay type: organism-based; conditions: in vivo, 24 h, time 1 day
[10] = Acute toxicity in Swiss albino mouse assessed as tissue protein level at 50 mg/kg, po measured after 7 days (reference value: 0.029 +/- 0.004 mg/ml); assay type: organism-based; conditions: in vivo, 168 h, time 7 day
[11] = Acute toxicity in Swiss albino mouse assessed as tissue protein level at 300 mg/kg, po measured after 7 days (reference value: 0.029 +/- 0.004 mg/ml); assay type: organism-based; conditions: in vivo, 168 h, time 7 day
[12] = Acute toxicity in Swiss albino mouse assessed as reduced GSH level at 1000 mg/kg, po measured after 7 days (reference value: 18.20 +/- 1.56 ug/mg of protein); assay type: organism-based; conditions: in vivo, 168 h, time 7 day
[13] = Acute toxicity in Swiss albino mouse assessed as lymphocyte count at 300 mg/kg, po measured after 7 days (reference value: 37.97 +/- 1.80 %); assay type: organism-based; conditions: in vivo, 168 h, time 7 day
[14] = Acute toxicity in Swiss albino mouse assessed as monocyte count at 300 mg/kg, po measured after 7 days (reference value: 12.58 +/- 2.86 %); assay type: organism-based; conditions: in vivo, 168 h, time 7 day
[15] = Acute toxicity in Swiss albino mouse assessed as basophil count at 300 mg/kg, po measured after 7 days (reference value: 1.50 +/- 0.29 %); assay type: organism-based; conditions: in vivo, 168 h, time 7 day
[16] = Acute toxicity in Swiss albino mouse assessed as basophil count at 1000 mg/kg, po measured after 7 days (reference value: 1.50 +/- 0.29 %); assay type: organism-based; conditions: in vivo, 168 h, time 7 day
[17] = Acute toxicity in Swiss albino mouse assessed as absolute uterus weight at 300 mg/kg, po measured after 7 days (reference value: 0.27+/- 0.07 g); assay type: organism-based; conditions: in vivo, 168 h, time 7 day
[18] = Acute toxicity in Swiss albino mouse assessed as relative spleen weight at 1000 mg/kg, po measured after 7 days (reference value: 0.73 +/- 0.14 %); assay type: organism-based; conditions: in vivo, 168 h, time 7 day

For `CCCCN(C)C(=O)CCCCOc1ccc([C@H]2c3ccc(OC)cc3OC(C)(C)[C@@H]2c2ccccc2)cc1`, the Activity (Calvarial osteoblast [1]) was “Active”, the Activity (Calvarial osteoblast [2]) was “Active” and the Activity (Mus musculus [3]) was “Active”. The Activity (Mus musculus [4]) was “Active”, the Activity (Mus musculus [5]) was “Active” and the k el at 24 h [6] was 5.39e-05 s⁻¹. For the same molecule, the half-life [7] was 3.62 h, the AUC [8] was 119.404 ng·h/mL and the Activity [9] was 20.65 g. For the same molecule, the Activity [10] was 0.036 mg/mL, the Activity [11] was 0.034 mg/mL and the Activity [12] was 13.98 µg/mg. The Activity [13] was 42.9%, the Activity [14] was 8.99% and the Activity [15] was 1.25%. The Activity [16] was 1.75%, the Activity [17] was 0.33 g and the Activity [18] was 0.5%.
